High-throughput results deposited in PubChem BioAssay by Johns Hopkins Ion Channel Center.
A selection: hits, their analogues and other compounds. The true share with any hit is near 2.9%.
TRPC6 activator: activates the mouse TRPC6 cation channel; Q61143; HEK293-TRPC6 membrane potential dye fluorescence; stronger effect = higher value; B-score at 10 µM; actives 0.13% (n = 310,000); AID 2550;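 active means B-score of the integrated fluorescence ratio above library mean plus 3 SD, and starting fluorescence ratio within library mean plus 5 SD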;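 further: higher score means more depolarization so channel activation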
TRPC6 inhibitor: blocks the mouse TRPC6 cation channel; HEK293-TRPC6, membrane potential dye, ACh-evoked depolarization; stronger effect = lower value; Q61143; B-score at 10 µM; actives 1.1% (n = 310,000);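 active means B-score under library mean minus 3 SD, initial fluorescence not abnormally high, positive integrated signal ratio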;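 further: B-score derived from integrated fluorescence ratio over the kinetic read; more negative B-score means stronger inhibition of depolarization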
Kir21 block: inhibitors of mouse Kir2.1 inward-rectifier potassium channel. P35561. HEK293-Kir2.1, FluxOR thallium flux fluorescence; stronger effect = lower value. B-score at 10 µM. actives 0.85% (n = 310,000);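 active means fluorescence ratio B-score at or below minus 3 SD of library scores, with starting-brightness B-score within 2 SD, cut at about -4.2 in these data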;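 further: channel flux triggered by added potassium and thallium sulfate stimulus; B-score of peak minus minimum fluorescence over baseline after thallium stimulus; more negative B-score means stronger Kir2.1 block with less thallium influx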
TRPC4 block: TRPC4 (mouse) channel inhibition; actives 0.39% (n = 300,000); B-score at 10 µM; AID 2247; HEK293 TRPC4beta/mu-opioid, DAMGO-evoked Fluo4 calcium flux; stronger effect = lower value; Q9QUQ5;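 active means B-score over 3 SD under the library average, no early fluorescence shift, positive overall ratio signal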
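material = TRPC4beta/mu-opioid receptor HEK293 cell line | probe or stimulus = sequential submaximal and maximal DAMGO stimulation | compound dosing = one concentration per compound | measured by = Fluo4 Ca2+ flux fluorescence | evaluation = integrated fluorescence ratio relative to baseline, converted to per-well B score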
TRPC4 agonist: TRPC4 (mouse) channel activation | Q9QUQ5 | HEK293 TRPC4beta/mu-opioid, Fluo4 calcium fluorescence; stronger effect = higher value | B-score at 10 µM | actives 0.49% (n = 310,000);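 active means B-score above 5 SD of library B-scores, and initial fluorescence ratio not above library mean plus 5 SD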;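 further: positive B-score marks a calcium rise read as TRPC4 activation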
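Assay system: HEK293 cells stably co-expressing mouse TRPC4beta and mu-opioid receptor / Timing: Fluo4 dye loading 45 min at room temperature, 110 s recording / Signal: Fluo4 calcium-sensitive dye fluorescence, kinetic, 1 Hz baseline / Read-out: integrated baseline-normalised fluorescence ratio, converted to per-well B score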
TRPC4 potent: TRPC4 (mouse) allosteric potentiation. HEK293 TRPC4beta/mu-opioid, DAMGO EC20, Fluo-4 Ca2+ flux; stronger effect = higher value. B-score at 10 µM. Q9QUQ5. actives 0.42% (n = 310,000);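 active means B-score of calcium response area above 5 SD of library B-scores, with initial fluorescence ratio within 5 SD of library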;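 further: B-score of integrated fluorescence ratio over time as area under calcium response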
hERG ctr: counter-screen for Kir2.1 inhibitors: effect on human hERG | inhibition, % at 10 µM | shares compounds with Kir21 block | actives 20% (n = 320) | AID 2236 | hERG-expressing cells, thallium flux;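 further: host cells are CHO cells stably expressing hERG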
Target sequence (Q12809 whole entry, looked up): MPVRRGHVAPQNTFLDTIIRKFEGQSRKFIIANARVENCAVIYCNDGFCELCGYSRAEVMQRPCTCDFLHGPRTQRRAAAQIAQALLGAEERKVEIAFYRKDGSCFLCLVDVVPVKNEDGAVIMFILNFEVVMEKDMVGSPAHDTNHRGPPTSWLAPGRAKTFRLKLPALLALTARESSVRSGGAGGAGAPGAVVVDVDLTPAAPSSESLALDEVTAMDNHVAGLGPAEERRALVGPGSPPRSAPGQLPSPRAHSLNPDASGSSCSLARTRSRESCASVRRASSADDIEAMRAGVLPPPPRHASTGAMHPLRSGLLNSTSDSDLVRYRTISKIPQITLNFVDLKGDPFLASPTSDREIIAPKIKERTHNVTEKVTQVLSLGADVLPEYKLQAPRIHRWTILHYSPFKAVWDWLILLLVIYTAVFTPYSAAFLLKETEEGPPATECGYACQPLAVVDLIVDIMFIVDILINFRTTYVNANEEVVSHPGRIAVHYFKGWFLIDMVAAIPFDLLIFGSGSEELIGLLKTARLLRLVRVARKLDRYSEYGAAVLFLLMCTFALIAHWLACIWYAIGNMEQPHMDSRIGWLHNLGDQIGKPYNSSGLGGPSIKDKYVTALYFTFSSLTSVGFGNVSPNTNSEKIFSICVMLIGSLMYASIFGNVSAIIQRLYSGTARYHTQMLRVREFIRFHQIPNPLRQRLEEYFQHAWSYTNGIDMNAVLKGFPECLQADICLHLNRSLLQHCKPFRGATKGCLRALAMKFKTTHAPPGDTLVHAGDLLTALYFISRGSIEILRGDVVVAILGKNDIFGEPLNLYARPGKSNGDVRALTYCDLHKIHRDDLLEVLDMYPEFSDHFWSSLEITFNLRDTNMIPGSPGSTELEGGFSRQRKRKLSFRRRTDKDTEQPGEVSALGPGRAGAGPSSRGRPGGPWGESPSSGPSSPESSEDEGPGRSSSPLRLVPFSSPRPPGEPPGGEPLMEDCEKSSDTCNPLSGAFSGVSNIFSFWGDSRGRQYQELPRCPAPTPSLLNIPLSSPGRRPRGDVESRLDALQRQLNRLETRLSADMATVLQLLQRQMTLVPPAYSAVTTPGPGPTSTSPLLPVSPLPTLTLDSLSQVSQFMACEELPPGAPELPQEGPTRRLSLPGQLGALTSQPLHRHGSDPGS
KCNK9 spec: selectivity of Kir2.1 inhibitors: effect on human KCNK9; KCNK9-expressing cells, ion flux inhibition; shares compounds with Kir21 block; AID 2329; inhibition, % at 10 µM; actives 5% (n = 320)
Kir2-1 patch inh: inhibitors of mouse Kir2.1 potassium channel; Kir2.1 cells, automated patch-clamp current inhibition; shares compounds with Kir21 block; actives 71% (n = 320); AID 463252; inhibition, % at 25 µM
Active calls of the source: *. Unless noted, how the calls were made is not given here.

What do the screens show for `O=C(N/N=C/c1cccc(Oc2ccccc2)c1)c1cccc(O)c1`?
TRPC6 activator: inactive; TRPC6 inhibitor: inactive; Kir21 block: -8.12*; TRPC4 block: inactive; TRPC4 agonist: inactive; TRPC4 potent: inactive; hERG ctr: inactive; KCNK9 spec: inactive; Kir2-1 patch inh: 41.2%*

How did COC(=O)c1ccccc1NC(=O)CN1CCCCCC1 do in these assays?
TRPC6 activator: inactive; TRPC6 inhibitor: inactive; Kir21 block: 1.1; TRPC4 block: inactive; TRPC4 agonist: inactive; TRPC4 potent: inactive

Results for O=C(c1ccccc1)c1ccc(OCC(O)CNCc2ccc(F)cc2)cc1 (centres undefined) ?
TRPC6 activator: inactive; TRPC6 inhibitor: inactive; Kir21 block: -9.22*; TRPC4 block: inactive; TRPC4 agonist: inactive; TRPC4 potent: inactive; hERG ctr: 60.0%*; KCNK9 spec: inactive; Kir2-1 patch inh: 64.9%*

What do the screens show for `CN(C)C(CNC(=O)CCc1nc2cc(Cl)ccc2n(Cc2ccccc2)c1=O)c1ccccc1` (centres undefined)?
TRPC6 activator: inactive; TRPC6 inhibitor: inactive; Kir21 block: -6.42*; TRPC4 block: inactive; TRPC4 agonist: inactive; TRPC4 potent: inactive; hERG ctr: 71.0%*; KCNK9 spec: inactive; Kir2-1 patch inh: inactive

Results for O=C(Nc1cc(Cl)cc(Cl)c1)c1cccc(OC(F)F)c1 ?
TRPC6 activator: inactive; TRPC6 inhibitor: inactive; Kir21 block: 4.28; TRPC4 agonist: inactive; TRPC4 potent: inactive; hERG ctr: inactive; KCNK9 spec: 45.0%*; Kir2-1 patch inh: inactive

Results for COc1ccc(C(=O)n2ncc(C#N)c2N)cc1 ?
TRPC6 activator: inactive; TRPC6 inhibitor: inactive; Kir21 block: -0.92; TRPC4 block: inactive; TRPC4 agonist: inactive; TRPC4 potent: inactive

Results for COCCCn1c(=NC(=O)c2ccncc2)c(C#N)cc2c(=O)n3cccc(C)c3nc21 ?
TRPC6 activator: inactive; TRPC6 inhibitor: inactive; Kir21 block: -1.9; TRPC4 block: inactive; TRPC4 agonist: inactive; TRPC4 potent: inactive

What do the screens show for `COc1cc(C)ccc1OCCCCNCc1ccccc1`?
TRPC6 activator: inactive; TRPC6 inhibitor: inactive; Kir21 block: -5.78*; TRPC4 block: inactive; TRPC4 agonist: inactive; TRPC4 potent: inactive; hERG ctr: inactive; KCNK9 spec: inactive; Kir2-1 patch inh: 36.9%*

What do the screens show for `c1cc(CN2CCCCC2)cc(OCCCNc2nc3ccccc3s2)c1`?
TRPC6 activator: inactive; TRPC6 inhibitor: inactive; Kir21 block: -7.3*; TRPC4 block: inactive; TRPC4 agonist: inactive; TRPC4 potent: inactive; hERG ctr: inactive; KCNK9 spec: inactive; Kir2-1 patch inh: 48.2%*

What do the screens show for `COc1ccccc1NC(=O)C(Cc1ccc(Cl)cc1)c1nn[nH]n1` (centres undefined)?
TRPC6 activator: inactive; TRPC6 inhibitor: inactive; Kir21 block: 1.01; TRPC4 block: inactive; TRPC4 agonist: inactive; TRPC4 potent: inactive

Results for CCCCOc1ccc(S(N)(=O)=O)cc1 ?
TRPC6 activator: inactive; TRPC6 inhibitor: inactive; Kir21 block: 0.3; TRPC4 block: inactive; TRPC4 agonist: inactive; TRPC4 potent: inactive

How did CCCCOc1c(Br)cc(/C=N/O)cc1OCC do in these assays?
TRPC6 activator: inactive; TRPC6 inhibitor: inactive; Kir21 block: -7.3*; TRPC4 block: inactive; TRPC4 agonist: inactive; TRPC4 potent: inactive; hERG ctr: inactive; KCNK9 spec: inactive; Kir2-1 patch inh: 11.1%*

How did O=C(OCC(=O)N1CCc2ccccc21)c1c2c(nc3ccccc13)CCCCC2 do in these assays?
TRPC6 activator: inactive; TRPC6 inhibitor: inactive; Kir21 block: -0.09; TRPC4 block: inactive; TRPC4 agonist: inactive; TRPC4 potent: inactive

What do the screens show for `Cc1ccc(S(=O)(=O)Oc2ccccc2/C=N/N=C(N)N)cc1`?
TRPC6 activator: inactive; TRPC6 inhibitor: inactive; Kir21 block: -11.4*; TRPC4 block: inactive; TRPC4 agonist: inactive; TRPC4 potent: inactive; hERG ctr: 61.0%*; KCNK9 spec: inactive; Kir2-1 patch inh: inactive

How did CC(C)(C)c1ccccc1NC(=S)NCc1ccccc1 do in these assays?
TRPC6 activator: inactive; TRPC6 inhibitor: inactive; Kir21 block: -0.55; TRPC4 block: inactive; TRPC4 agonist: inactive; TRPC4 potent: inactive

How did Cc1ccc(NC(=O)c2ccc(Cn3cc(Cl)cn3)o2)c(C)c1 do in these assays?
TRPC6 activator: inactive; TRPC6 inhibitor: inactive; Kir21 block: -10*; TRPC4 block: inactive; TRPC4 agonist: inactive; TRPC4 potent: inactive; hERG ctr: inactive; KCNK9 spec: inactive; Kir2-1 patch inh: 50.6%*

What do the screens show for `O=C(COc1ccccc1)Nc1c(C(=O)N2CCC(N3CCCCC3)CC2)oc2ccccc12`?
TRPC6 activator: inactive; TRPC6 inhibitor: inactive; Kir21 block: -0.43; TRPC4 block: inactive; TRPC4 agonist: inactive; TRPC4 potent: inactive

Results for O=c1c2ccccc2[nH]c(=S)n1Cc1ccccc1Cl ?
TRPC6 activator: inactive; TRPC6 inhibitor: inactive; Kir21 block: -1.88; TRPC4 block: inactive; TRPC4 agonist: inactive; TRPC4 potent: inactive

What do the screens show for `CN(CC(=O)Nc1ccc(Cl)cc1)C(=O)CCc1ccccc1`?
TRPC6 activator: inactive; TRPC6 inhibitor: inactive; Kir21 block: -0.02; TRPC4 block: inactive; TRPC4 agonist: inactive; TRPC4 potent: inactive

What do the screens show for `Cc1c[nH]c2cccc(OCC(O)CNC(C)(C)C)c12` (centres undefined)?
TRPC6 activator: inactive; TRPC6 inhibitor: inactive; Kir21 block: 1.22; TRPC4 block: inactive; TRPC4 agonist: inactive; TRPC4 potent: inactive

Results for CCCc1ccccc1OCCNS(=O)(=O)c1cc2c(cc1C)OCC(=O)N2 ?
TRPC6 activator: inactive; TRPC6 inhibitor: inactive; Kir21 block: -6.51*; TRPC4 block: inactive; TRPC4 agonist: inactive; TRPC4 potent: inactive; hERG ctr: inactive; KCNK9 spec: inactive; Kir2-1 patch inh: inactive

Results for Cc1ccc2nc(N3CCN(CCO)CC3)nc(-c3ccccc3)c2c1 ?
TRPC6 activator: inactive; TRPC6 inhibitor: inactive; Kir21 block: -7*; TRPC4 block: inactive; TRPC4 agonist: inactive; TRPC4 potent: inactive; hERG ctr: 60.0%*; KCNK9 spec: inactive; Kir2-1 patch inh: 16.0%*
